In ChEMBL document CHEMBL4715736, “Identification of anticancer agents based on the thieno[2,3-b]pyridine and 1H-pyrazole molecular scaffolds” (2016):

These compounds were tested on K562 (assay: Growth inhibition of human K562 cells incubated for 48 hrs by sulforhodamine B assay). Conditions: not given.
Assay type: functional
Outline: (§1)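 NCI60 panel at the NCI Developmental Therapeutics Program. Only compounds active in the 10 µM screen went to dose-response testing. GI50, the concentration giving 50% of maximal inhibition of proliferation, and TGI, the concentration giving total growth inhibition, were derived from the dose-response curves.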

Q: Which results are given for `CN1CCc2nc3sc(C(N)=O)c(N)c3c(-c3cccs3)c2C1`?
A: LC50 (concentration killing 50% of cells): > 100 µM; TGI: > 100 µM

These compounds were tested on RXF 393 (assay: Growth inhibition of human RXF 393 cells incubated for 48 hrs by sulforhodamine B assay). Conditions: not given.
Assay type: functional
Outline: (§2)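 NCI DTP 60-line human tumour panel. Dose-response curves were run only for ligands active in the initial 10 µM screen. GI50 (concentration giving 50% of maximal inhibition of proliferation) and TGI (concentration giving total growth inhibition) were derived from these curves.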

Q: For `CN1CCc2nc3sc(C(N)=O)c(N)c3c(-c3cccs3)c2C1`, which GI50 is on record?
A: 1.11 µM

Q: And the TGI?
A: 3.63 µM

Same assay, conditions: read-out: LC50 (the source's name)

Q: Which CC50 does the source give for `CN1CCc2nc3sc(C(N)=O)c(N)c3c(-c3cccs3)c2C1` here?
A: > 100 µM

The compounds below were run on A498 (assay: Growth inhibition of human A498 cells assessed as cell growth at 100 uM incubated for 48 hrs by sulforhodamine B assay relative to control). Conditions: read-out: Activity.
Assay type: functional
Outline: (§3)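 NCI Developmental Therapeutics Program NCI60 panel. Compounds that were active in the 10 µM one-dose screen went on to dose–response testing. Growth at each concentration is expressed relative to untreated control (100%). GI50 (concentration giving 50% of maximal inhibition of proliferation) and TGI (concentration giving total growth inhibition) were derived from the curves.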

Q: For `CN1CCc2nc3sc(C(N)=O)c(N)c3c(-c3cccs3)c2C1`, which growth at 100 µM is on record?
A: -23%

The compounds below were run on SN12C (assay: Growth inhibition of human SN12C cells assessed as cell growth at 1 uM incubated for 48 hrs by sulforhodamine B assay relative to control). Conditions: read-out: Activity.
Assay type: functional

Q: `CN1CCc2nc3sc(C(N)=O)c(N)c3c(-c3cccs3)c2C1` was tested. Which growth at 1 µM did it give?
A: 80%

What follows are compounds tested on M14 (assay: Growth inhibition of human M14 cells assessed as cell growth at 100 uM incubated for 48 hrs by sulforhodamine B assay relative to control). Conditions: read-out: Activity.
Assay type: functional

Q: For `CN1CCc2nc3sc(C(N)=O)c(N)c3c(-c3cccs3)c2C1`, which growth at 100 µM is on record?
A: -27%

What follows are compounds tested on SNB-75 (assay: Growth inhibition of human SNB-75 cells assessed as cell growth at 0.1 uM incubated for 48 hrs by sulforhodamine B assay relative to control). Conditions: read-out: Activity.
Assay type: functional

Q: Which growth at 0.1 µM does the source give for `CN1CCc2nc3sc(C(N)=O)c(N)c3c(-c3cccs3)c2C1` here?
A: 95%

These compounds were tested on HCT-15 (assay: Growth inhibition of human HCT-15 cells assessed as cell growth at 0.1 uM incubated for 48 hrs by sulforhodamine B assay relative to control). Conditions: read-out: Activity.
Assay type: functional

Q: With `CN1CCc2nc3sc(C(N)=O)c(N)c3c(-c3cccs3)c2C1` as the compound, how does the growth at 0.1 µM read?
A: 106%

The compounds below were run on RPMI-8226 (assay: Growth inhibition of human RPMI-8226 cells assessed as cell growth at 0.1 uM incubated for 48 hrs by sulforhodamine B assay relative to control). Conditions: read-out: Activity.
Assay type: functional

Q: How did the growth at 0.1 µM turn out when `CN1CCc2nc3sc(C(N)=O)c(N)c3c(-c3cccs3)c2C1` was run?
A: 121%

What follows are compounds tested on MDA-MB-435 (assay: Growth inhibition of human MDA-MB-435 cells assessed as cell growth at 0.1 uM incubated for 48 hrs by sulforhodamine B assay relative to control). Conditions: read-out: Activity.
Assay type: functional

Q: Which growth at 0.1 µM does the source give for `CN1CCc2nc3sc(C(N)=O)c(N)c3c(-c3cccs3)c2C1` here?
A: 95%

What follows are compounds tested on MDA-MB-435 (assay: Growth inhibition of human MDA-MB-435 cells assessed as cell growth at 0.01 uM incubated for 48 hrs by sulforhodamine B assay relative to control). Conditions: read-out: Activity.
Assay type: functional

Q: `CN1CCc2nc3sc(C(N)=O)c(N)c3c(-c3cccs3)c2C1` was tested. Which growth at 0.01 µM did it give?
A: 95%

These compounds were tested on T47D (assay: Growth inhibition of human T47D cells incubated for 48 hrs by sulforhodamine B assay). Conditions: not given.
Assay type: functional
Outline: as §2

Q: `CN1CCc2nc3sc(C(N)=O)c(N)c3c(-c3cccs3)c2C1` was tested. Which GI50 did it give?
A: 2.81 µM

Q: What about the TGI of the same compound?
A: > 100 µM

Same assay, conditions: read-out: LC50 (the source's name)

Q: For `CN1CCc2nc3sc(C(N)=O)c(N)c3c(-c3cccs3)c2C1`, which CC50 is on record?
A: > 100 µM

The compounds below were run on NCI/ADR-RES (assay: Growth inhibition of human NCI/ADR-RES cells incubated for 48 hrs by sulforhodamine B assay). Conditions: not given.
Assay type: functional
Outline: as §1

Q: For `CN1CCc2nc3sc(C(N)=O)c(N)c3c(-c3cccs3)c2C1`, which GI50 is on record?
A: 3.69 µM

Q: And the TGI?
A: 98.8 µM

Same assay, conditions: read-out: LC50 (the source's name)

Q: For `CN1CCc2nc3sc(C(N)=O)c(N)c3c(-c3cccs3)c2C1`, which CC50 is on record?
A: > 100 µM

What follows are compounds tested on A498 (assay: Growth inhibition of human A498 cells assessed as cell growth at 1 uM incubated for 48 hrs by sulforhodamine B assay relative to control). Conditions: read-out: Activity.
Assay type: functional
Outline: as §3

Q: For `CN1CCc2nc3sc(C(N)=O)c(N)c3c(-c3cccs3)c2C1`, which growth at 1 µM is on record?
A: 96%

These compounds were tested on SK-MEL-2 (assay: Growth inhibition of human SK-MEL-2 cells assessed as cell growth at 1 uM incubated for 48 hrs by sulforhodamine B assay relative to control). Conditions: read-out: Activity.
Assay type: functional

Q: Which growth at 1 µM does the source give for `CN1CCc2nc3sc(C(N)=O)c(N)c3c(-c3cccs3)c2C1` here?
A: 108%

The compounds below were run on A549 (assay: Growth inhibition of human A549/ATCC cells assessed as cell growth at 0.1 uM incubated for 48 hrs by sulforhodamine B assay relative to control). Conditions: read-out: Activity.
Assay type: functional
Outline: as §3

Q: `CN1CCc2nc3sc(C(N)=O)c(N)c3c(-c3cccs3)c2C1` was tested. Which growth at 0.1 µM did it give?
A: 95%

Each compound was assayed on COLO 205 (assay: Growth inhibition of human COLO 205 cells incubated for 48 hrs by sulforhodamine B assay). Conditions: not given.
Assay type: functional
Outline: as §3

Q: With `CN1CCc2nc3sc(C(N)=O)c(N)c3c(-c3cccs3)c2C1` as the compound, how does the GI50 read?
A: 1.43 µM

Q: And the LC50 (concentration killing 50% of cells)?
A: 9.35 µM

Q: What about the TGI of the same compound?
A: 3.66 µM

These compounds were tested on UACC-257 (assay: Growth inhibition of human UACC-257 cells assessed as cell growth at 0.1 uM incubated for 48 hrs by sulforhodamine B assay relative to control). Conditions: read-out: Activity.
Assay type: functional

Q: How did the growth at 0.1 µM turn out when `CN1CCc2nc3sc(C(N)=O)c(N)c3c(-c3cccs3)c2C1` was run?
A: 105%
